Tests used:
[1] = Cytotoxicity against human SW620 cells after 48 hrs by SRB assay; format: functional; conditions: SW-620, 48 h
Procedure, shortened: (§1)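 NCI-60 five-dose screen: compounds dissolved in DMSO/H2O, tested at five 10-fold dilutions (10^-4 to 10^-8 M) for 48 h. Growth measured by sulforhodamine B optical density at time zero and after 48 h drug or vehicle exposure. Percentage growth calculated relative to control. GI50 is the molar concentration giving 50% reduction in net cell growth versus day-0 cell numbers.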

[2] = system: MCF7; experiment: Cytotoxicity against human MCF7 cells after 48 hrs by SRB assay; format: functional; conditions: MCF7, 48 h; procedure, shortened: as §1
[3] = system: SK-MEL-5; experiment: Cytotoxicity against human SK-MEL-5 cells after 48 hrs by SRB assay; format: functional; conditions: SK-MEL-5, 48 h; procedure, shortened: as §1
[4] = Cytotoxicity against human HCT116 cells after 48 hrs by SRB assay; format: functional; conditions: HCT-116, 48 h; procedure, shortened: as §1
[5] = Cytotoxicity against human HCT15 cells after 48 hrs by SRB assay; format: functional; conditions: HCT-15, 48 h; procedure, shortened: as §1
[6] = system: NCI-H522; experiment: Cytotoxicity against human NCI-H522 cells after 48 hrs by SRB assay; format: functional; conditions: NCI-H522, 48 h; procedure, shortened: as §1
[7] = Cytotoxicity against human UO31 cells after 48 hrs by SRB assay; format: functional; conditions: UO-31, 48 h
Procedure, shortened: (§2)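 NCI-60 five-dose screen. Compounds dissolved in DMSO/H2O and tested at five 10-fold dilutions (10^-4 to 10^-8 M) for 48 h. Growth read by sulforhodamine B optical density at time zero and after 48 h of exposure to compound or vehicle. Percent growth calculated against control. GI50 is the molar concentration giving 50% reduction in net cell growth relative to cell number on day 0.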

[8] = Cytotoxicity against human OVCAR4 cells after 48 hrs by SRB assay; format: functional; conditions: OVCAR-4, 48 h; procedure, shortened: as §1
[9] = Cytotoxicity against human HCC2998 cells after 48 hrs by SRB assay; format: functional; conditions: HCC 2998, 48 h; procedure, shortened: as §1
[10] = Cytotoxicity against human HL-60(TB) cells after 48 hrs by SRB assay; format: functional; conditions: HL-60, 48 h; procedure, shortened: as §1
[11] = Cytotoxicity against human SF268 cells after 48 hrs by SRB assay; format: functional; conditions: SF-268, 48 h; procedure, shortened: as §1
[12] = system: U-251; experiment: Cytotoxicity against human U251 cells after 48 hrs by SRB assay; format: functional; conditions: U-251, 48 h; procedure, shortened: as §2
[13] = system: A498; experiment: Cytotoxicity against human A498 cells after 48 hrs by SRB assay; format: functional; conditions: A498, 48 h; procedure, shortened: as §1
[14] = system: KM12; experiment: Cytotoxicity against human KM12 cells after 48 hrs by SRB assay; format: functional; conditions: KM12, 48 h; procedure, shortened: as §1
[15] = system: SN12C; experiment: Cytotoxicity against human SN12C cells after 48 hrs by SRB assay; format: functional; procedure, shortened: as §1
[16] = Cytotoxicity against human DU145 cells after 48 hrs by SRB assay; format: functional; conditions: DU-145, 48 h; procedure, shortened: as §1
[17] = system: NCI-H23; experiment: Cytotoxicity against human NCI-H23 cells after 48 hrs by SRB assay; format: functional; conditions: NCI-H23, 48 h; procedure, shortened: as §1
[18] = Cytotoxicity against human UACC257 cells after 48 hrs by SRB assay; format: functional; conditions: UACC-257, 48 h; procedure, shortened: as §2
[19] = system: K562; experiment: Cytotoxicity against human K562 cells after 48 hrs by SRB assay; format: functional; conditions: K562, 48 h; procedure, shortened: as §1
[20] = Cytotoxicity against human NCI-ADR-RES cells after 48 hrs by SRB assay; format: functional; procedure, shortened: as §1
[21] = system: ACHN; experiment: Cytotoxicity against human ACHN cells after 48 hrs by SRB assay; format: functional; procedure, shortened: as §1
[22] = system: SK-MEL-28; experiment: Cytotoxicity against human SK-MEL-28 cells after 48 hrs by SRB assay; format: functional; conditions: SK-MEL-28, 48 h; procedure, shortened: as §1
[23] = system: MDA-MB-435; experiment: Cytotoxicity against human MDA-MB-435 cells after 48 hrs by SRB assay; format: functional; conditions: MDA-MB-435, 48 h; procedure, shortened: as §1
[24] = Cytotoxicity against human HOP62 cells after 48 hrs by SRB assay; format: functional; conditions: HOP-62, 48 h
Procedure, shortened: (§3)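 NCI-60 five-dose screen: compounds in DMSO/H2O tested at 10^-4 to 10^-8 M (10-fold steps) for 48 h. Cell mass read by sulforhodamine B optical density at time zero and after exposure to compound or vehicle. GI50 is the concentration giving 50% reduction in net cell growth relative to day-0 cell numbers.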

[25] = Cytotoxicity against human Hs578T cells assessed as reduction of cell viability after 48 hrs by calcein-AM-based fluorescence analysis; format: functional; conditions: Hs-578T
Procedure, shortened: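 Cells seeded at 3,000 per well in DMEM with 10% FBS and left overnight at 37 °C. A range of compound concentrations or vehicle was then added for 48 h. Cells were washed with DPBS pH 7.4 and loaded with 2 μM calcein-AM for 30 min at 25 °C. Fluorescence read at ex 490/em 520 nm; viability is given relative to untreated control (100%). Mean ± s.d.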

[26] = target: Tubulin (Sus scrofa, UniProt P02554+P02550); experiment: Inhibition of porcine brain tubulin polymerization by spectrophotometric analysis
Procedure, shortened: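 Tubulin at 4 mg/mL in cold 80 mM PIPES pH 6.9 with 2 mM MgCl2, 0.5 mM EGTA, GTP and 10% glycerol. Compound (added as 10x stock in 50% DMSO) or DMSO was preincubated 2 min at 37 °C in a prewarmed plate. Cold tubulin was then added, and polymerization at 37 °C was followed by A340 over time. Dose-response, mean ± s.d., n=3.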

[27] = system: HT-29; experiment: Cytotoxicity against human HT-29 cells after 48 hrs by SRB assay; format: functional; conditions: HT-29, 48 h; procedure, shortened: as §1
[28] = Cytotoxicity against human COLO205 cells after 48 hrs by SRB assay; format: functional; conditions: COLO 205, 48 h; procedure, shortened: as §1
[29] = Cytotoxicity against human RPMI8226 cells after 48 hrs by SRB assay; format: functional; conditions: RPMI-8226, 48 h; procedure, shortened: as §1
[30] = Cytotoxicity against human LOXIMVI cells after 48 hrs by SRB assay; format: functional; conditions: LOX IMVI; procedure, shortened: as §1
[31] = Cytotoxicity against human SKOV3 cells after 48 hrs by SRB assay; format: functional; conditions: SK-OV-3, 48 h; procedure, shortened: as §1
[32] = system: SK-MEL-2; experiment: Cytotoxicity against human SK-MEL-2 cells after 48 hrs by SRB assay; format: functional; conditions: SK-MEL-2, 48 h; procedure, shortened: as §1
[33] = Cytotoxicity against human Hs 578T cells after 48 hrs by SRB assay; format: functional; procedure, shortened: as §1
[34] = Cytotoxicity against human IGROV1 cells after 48 hrs by SRB assay; format: functional; conditions: IGROV-1, 48 h; procedure, shortened: as §3
[35] = Cytotoxicity against human OVCAR8 cells after 48 hrs by SRB assay; format: functional; conditions: OVCAR-8, 48 h; procedure, shortened: as §1
[36] = system: 786-0; experiment: Cytotoxicity against human 786-0 cells after 48 hrs by SRB assay; format: functional; conditions: 786-0, 48 h; procedure, shortened: as §1
[37] = Cytotoxicity against human PC3 cells after 48 hrs by SRB assay; format: functional; conditions: PC-3, 48 h; procedure, shortened: as §1
[38] = Cytotoxicity against human MOLT4 cells after 48 hrs by SRB assay; format: functional; conditions: MOLT-4, 48 h; procedure, shortened: as §1
[39] = system: M14; experiment: Cytotoxicity against human M14 cells after 48 hrs by SRB assay; format: functional; conditions: M14, 48 h; procedure, shortened: as §1
[40] = Cytotoxicity against human OVCAR3 cells after 48 hrs by SRB assay; format: functional; conditions: OVCAR-3, 48 h; procedure, shortened: as §1
[41] = system: SR; experiment: Cytotoxicity against human SR cells after 48 hrs by SRB assay; format: functional; procedure, shortened: as §1
[42] = Cytotoxicity against human SF539 cells after 48 hrs by SRB assay; format: functional; conditions: SF-539, 48 h; procedure, shortened: as §1
[43] = Cytotoxicity against human OVCAR5 cells after 48 hrs by SRB assay; format: functional; conditions: OVCAR-5, 48 h; procedure, shortened: as §1
[44] = system: MDA-MB-468; experiment: Cytotoxicity against human MDA-MB-468 cells after 48 hrs by SRB assay; format: functional; conditions: MDA-MB-468, 48 h; procedure, shortened: as §1
[45] = system: MDA-MB-231; experiment: Cytotoxicity against human MDA-MB-231 cells after 48 hrs by SRB assay; format: functional; conditions: MDA-MB-231, 48 h; procedure, shortened: as §1
[46] = system: CCRF-CEM; experiment: Cytotoxicity against human CCRF-CEM cells after 48 hrs by SRB assay; format: functional; procedure, shortened: as §1
[47] = Cytotoxicity against human HOP92 cells after 48 hrs by SRB assay; format: functional; conditions: HOP-92, 48 h; procedure, shortened: as §1
[48] = Cytotoxicity against human SNB75 cells after 48 hrs by SRB assay; format: functional; conditions: SNB-75, 48 h; procedure, shortened: as §1
[49] = system: NCI-H460; experiment: Cytotoxicity against human NCI-H460 cells after 48 hrs by SRB assay; format: functional; conditions: NCI-H460, 48 h; procedure, shortened: as §1
[50] = Cytotoxicity against human BT549 cells after 48 hrs by SRB assay; format: functional; conditions: BT-549, 48 h; procedure, shortened: as §1
[51] = Cytotoxicity against human SF295 cells after 48 hrs by SRB assay; format: functional; conditions: SF-295, 48 h; procedure, shortened: as §1
[52] = Cytotoxicity against human Caki1 cells after 48 hrs by SRB assay; format: functional; conditions: CAKI-1, 48 h; procedure, shortened: as §1
[53] = Cytotoxicity against human UACC62 cells after 48 hrs by SRB assay; format: functional; conditions: UACC-62, 48 h; procedure, shortened: as §2
[54] = system: A549; experiment: Cytotoxicity against human A549 cells after 48 hrs by SRB assay; format: functional; conditions: A549, 48 h; procedure, shortened: as §1
[55] = Cytotoxicity against human SNB19 cells after 48 hrs by SRB assay; format: functional; conditions: SNB-19, 48 h; procedure, shortened: as §1

## COc1cc(-c2n[nH]nc2-c2cc3ccccc3s2)cc(OC)c1OC
[1]
  GI50: < 10 nM
[2]
  GI50: < 10 nM
[3]
  GI50: < 10 nM
[4]
  GI50: < 10 nM
[5]
  GI50: < 10 nM
[6]
  GI50: < 10 nM
[7]
  GI50: < 10 nM
[8]
  GI50: 42 nM
[9]
  GI50: 36 nM
[10]
  GI50: < 10 nM
[11]
  GI50: < 10 nM
[12]
  GI50: < 10 nM
[13]
  GI50: < 10 nM
[14]
  GI50: 22 nM
[15]
  GI50: 48 nM
[16]
  GI50: < 10 nM
[17]
  GI50: < 10 nM
[18]
  GI50: < 10 nM
[19]
  GI50: < 10 nM
[20]
  GI50: < 10 nM
[21]
  GI50: < 10 nM
[22]
  GI50: < 10 nM
[23]
  GI50: < 10 nM
[24]
  GI50: 15 nM
[25]
  GI50: 10 nM
[26]
  IC50: 1700 nM
[27]
  GI50: 20 nM
[28]
  GI50: < 10 nM
[29]
  GI50: < 10 nM
[30]
  GI50: < 10 nM
[31]
  GI50: < 10 nM
[32]
  GI50: < 10 nM
[33]
  GI50: < 10 nM
[34]
  GI50: < 10 nM
[35]
  GI50: < 10 nM
[36]
  GI50: < 10 nM
[37]
  GI50: 34 nM
[38]
  GI50: 42 nM
[39]
  GI50: < 10 nM
[40]
  GI50: < 10 nM
[41]
  GI50: < 10 nM
[42]
  GI50: < 10 nM
[43]
  GI50: 42 nM
[44]
  GI50: < 10 nM
[45]
  GI50: 14 nM
[46]
  GI50: 28 nM
[47]
  GI50: < 10 nM
[48]
  GI50: < 10 nM
[49]
  GI50: < 10 nM
[50]
  GI50: < 10 nM
[51]
  GI50: < 10 nM
[52]
  GI50: < 10 nM
[53]
  GI50: < 10 nM
[54]
  GI50: 23 nM
[55]
  GI50: < 10 nM

From ChEMBL document CHEMBL3751743, “Synthesis and anti-cancer screening of novel heterocyclic-(2H)-1,2,3-triazoles as potential anti-cancer agents” (Medchemcomm, 2015)
